# Published values from different studies.
# Lines come from different studies, so protocols differ.
# Target: Wee1-like protein kinase (WEE1, Homo sapiens, UniProt P30291)
observed,mode,technique,cells,tested at,quantity,result,SMILES
enzyme activity,inhibitor,radiometric,,1 µM,remaining activity,91%,CC(C)(C)c1nc(-c2cccc(NS(=O)(=O)c3c(F)cccc3F)c2F)c(-c2ccnc(N)n2)s1
enzyme activity,inhibitor,,,1 µM,activity vs control,103%,Cc1ccc(C(=O)NCc2ccsc2)cc1C#Cc1cn(C(C)C)c2ncnc(N)c12
binding,,competition with immobilised ligand,,1 µM,remaining binding,100%,O=c1nc(-c2ccccn2)sc2ccccc12
enzyme activity,inhibitor,,,5 µM,remaining activity,124%,O=C(Nc1cnn(-c2csc(C(=O)NC3COC3)c2)c1)Nc1ccccc1Cl
cell-free assay,,,,0.5 µM,remaining signal,93.8%,COc1cc2ncnc(Nc3ccc(F)c(Cl)c3)c2cc1OCCCN1CCOCC1
target engagement in cells,inhibitor,chemoproteomics,Huh-7,1 µM,inhibition,-10.9%,CNc1cc(Oc2cc(C(=O)Nc3cc(N4CCN(C)CC4)cc(C(F)(F)F)c3)ccc2C)ncn1
binding,,competition with immobilised ligand,,1 µM,remaining binding,80%,Cc1c(C(=O)O)cc(-c2ccc(C3CCNCC3)cc2)c2ccc(-c3ccc(C(F)(F)F)cc3)cc12
enzyme activity,inhibitor,,,0.5 µM,remaining activity,95.3%,Cc1ccc(Nc2nccc(N(C)c3ccc4c(C)n(C)nc4c3)n2)cc1S(N)(=O)=O
enzyme activity,inhibitor,,,1 µM,remaining activity,87.3%,CC(C)(O)[C@H]1CC[C@H](Nc2ccc3ncc(-c4cccc(C(F)(F)F)c4)n3n2)CC1
cell-free assay,,competition with immobilised ligand,,1 µM,remaining binding,100%,CCOCCn1cc(C(=O)Nc2ccc(-n3nc(-c4cccnc4)cc3C(F)(F)F)cn2)ccc1=O
enzyme activity,inhibitor,radiometric,,1 µM,remaining activity,101%,Cc1cnc(NC2CCOCC2)nc1-n1cnc(C(=O)NC(CN)c2cc(F)cc(Cl)c2)c1 (stereo not shown)
cell-free assay,,competition with immobilised ligand,,1 µM,remaining binding,100%,C[C@H](NC(=O)c1cnc2n1[C@](C)(Cc1ccc(C#N)cc1)C(=O)N2c1cc(Cl)c(F)c(Cl)c1)C(=O)NC1(c2ccccn2)CC1
cell-free assay,,,,0.5 µM,remaining signal,79.1%,O=C1Nc2ccc(Cl)cc2C1=Cc1cc(Cl)c(O)c(Cl)c1
cell-free assay,,competition with immobilised ligand,,1 µM,remaining binding,72%,Nc1cnc(N2CCc3cc(S(=O)(=O)Nc4c(F)cc(Cl)cc4F)cc(N4CCCC4=O)c32)nc1
cell-free assay,,,,0.5 µM,remaining signal,95.1%,COc1cc2c(Nc3ccc(Br)cc3F)ncnc2cc1OCC1CCN(C)CC1
enzyme activity,inhibitor,,,1 µM,inhibition,2%,CN1CC(Oc2cnc(C#N)cc2-c2ccn3nc(NC(=O)C4CC4)cc3c2)C1
